{"source": "ChEMBL document CHEMBL5661979", "about": "“Pharmacological inhibition of BMK1 suppresses tumor growth through promyelocytic leukemia protein” (Cancer Cell, 2010)", "key": {"[1]": {"biological_target": "T1, Phosphatidylinositol 5-phosphate 4-kinase type-2 alpha (Homo sapiens) (UniProt P48426)", "T1 sequence (whole entry)": "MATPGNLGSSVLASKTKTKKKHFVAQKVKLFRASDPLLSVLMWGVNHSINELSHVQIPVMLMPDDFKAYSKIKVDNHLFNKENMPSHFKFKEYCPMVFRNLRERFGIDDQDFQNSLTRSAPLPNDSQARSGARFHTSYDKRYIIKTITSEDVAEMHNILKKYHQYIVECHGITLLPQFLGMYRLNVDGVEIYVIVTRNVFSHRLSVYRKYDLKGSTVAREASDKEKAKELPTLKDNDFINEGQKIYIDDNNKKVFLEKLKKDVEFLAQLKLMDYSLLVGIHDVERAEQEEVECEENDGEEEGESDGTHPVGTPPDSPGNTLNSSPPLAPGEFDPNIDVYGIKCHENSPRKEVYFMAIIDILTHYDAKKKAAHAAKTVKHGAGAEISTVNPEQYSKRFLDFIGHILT", "assay": "Inhibition of PIP5K2A LIP1 site in human HeLa cells lysate at 50 uM pre incubated for 15 mins followed by ADP acyl phosphate probe addition and measured after 10 mins by LC-MS/MS analysis relative to control", "type": "subcellular", "conditions": "time 25.0 min"}, "[2]": {"biological_target": "T2, Serine/threonine-protein kinase tousled-like 1 (Homo sapiens) (UniProt Q9UKI8)", "T2 sequence (whole entry)": "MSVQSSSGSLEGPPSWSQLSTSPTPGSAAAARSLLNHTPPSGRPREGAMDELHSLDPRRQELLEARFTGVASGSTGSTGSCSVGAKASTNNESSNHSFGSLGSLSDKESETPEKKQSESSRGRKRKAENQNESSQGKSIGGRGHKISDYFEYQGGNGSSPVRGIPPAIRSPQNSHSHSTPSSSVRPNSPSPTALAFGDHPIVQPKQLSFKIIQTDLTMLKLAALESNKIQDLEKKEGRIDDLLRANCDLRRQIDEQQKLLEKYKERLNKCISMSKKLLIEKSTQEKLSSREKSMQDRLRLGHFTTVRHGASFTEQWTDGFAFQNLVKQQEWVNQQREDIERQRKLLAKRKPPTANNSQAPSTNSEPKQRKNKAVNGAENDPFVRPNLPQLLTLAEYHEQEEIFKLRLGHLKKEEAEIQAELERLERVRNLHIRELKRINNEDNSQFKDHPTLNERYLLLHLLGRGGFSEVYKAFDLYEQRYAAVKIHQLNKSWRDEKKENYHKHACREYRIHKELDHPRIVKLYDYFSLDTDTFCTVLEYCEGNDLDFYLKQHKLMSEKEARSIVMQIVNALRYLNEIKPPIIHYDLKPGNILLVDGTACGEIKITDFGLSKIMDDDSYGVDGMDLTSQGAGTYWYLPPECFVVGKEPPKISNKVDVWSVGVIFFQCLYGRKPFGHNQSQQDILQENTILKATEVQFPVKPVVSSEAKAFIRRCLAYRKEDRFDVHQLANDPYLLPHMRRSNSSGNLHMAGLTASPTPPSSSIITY", "assay": "Inhibition of TLK1 in human HeLa cells lysate at 50 uM pre incubated for 15 mins followed by ADP acyl phosphate probe addition and measured after 10 mins by LC-MS/MS analysis relative to control", "type": "subcellular", "conditions": "time 25.0 min"}, "[3]": {"biological_target": "Ribosomal protein S6 kinase alpha-3 (Homo sapiens, UniProt P51812)", "sequence (P51812 whole entry, the tested form may be a part)": "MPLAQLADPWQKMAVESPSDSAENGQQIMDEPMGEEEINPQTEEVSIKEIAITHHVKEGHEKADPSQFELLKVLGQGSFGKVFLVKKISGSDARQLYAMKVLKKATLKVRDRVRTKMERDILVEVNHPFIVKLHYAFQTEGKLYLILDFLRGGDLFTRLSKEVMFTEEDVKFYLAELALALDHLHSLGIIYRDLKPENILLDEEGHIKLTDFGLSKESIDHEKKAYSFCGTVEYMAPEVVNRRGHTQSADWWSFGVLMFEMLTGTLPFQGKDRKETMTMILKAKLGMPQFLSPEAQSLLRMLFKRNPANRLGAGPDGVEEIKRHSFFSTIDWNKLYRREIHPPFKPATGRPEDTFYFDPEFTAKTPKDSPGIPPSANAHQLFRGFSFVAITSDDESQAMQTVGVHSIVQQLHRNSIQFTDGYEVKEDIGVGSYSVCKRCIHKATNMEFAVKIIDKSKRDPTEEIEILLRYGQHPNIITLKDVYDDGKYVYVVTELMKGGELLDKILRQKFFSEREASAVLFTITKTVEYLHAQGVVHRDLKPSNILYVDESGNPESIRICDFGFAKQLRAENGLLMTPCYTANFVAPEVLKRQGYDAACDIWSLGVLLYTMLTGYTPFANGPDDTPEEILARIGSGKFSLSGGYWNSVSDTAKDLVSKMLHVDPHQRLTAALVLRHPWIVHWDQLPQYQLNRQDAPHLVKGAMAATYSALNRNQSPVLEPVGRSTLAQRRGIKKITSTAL", "assay": "Inhibition of RSK2 domain 2 in human HeLa cells lysate at 10 uM pre incubated for 15 mins followed by ADP acyl phosphate probe addition and measured after 10 mins by LC-MS/MS analysis relative to control", "type": "subcellular", "conditions": "time 25.0 min"}, "[4]": {"system": "Serine/threonine-protein kinase PLK1 (Homo sapiens), P53350 [UNDEFINED MUTATION]", "sequence (P53350 whole entry, looked up, stated change not applied, canonical isoform)": "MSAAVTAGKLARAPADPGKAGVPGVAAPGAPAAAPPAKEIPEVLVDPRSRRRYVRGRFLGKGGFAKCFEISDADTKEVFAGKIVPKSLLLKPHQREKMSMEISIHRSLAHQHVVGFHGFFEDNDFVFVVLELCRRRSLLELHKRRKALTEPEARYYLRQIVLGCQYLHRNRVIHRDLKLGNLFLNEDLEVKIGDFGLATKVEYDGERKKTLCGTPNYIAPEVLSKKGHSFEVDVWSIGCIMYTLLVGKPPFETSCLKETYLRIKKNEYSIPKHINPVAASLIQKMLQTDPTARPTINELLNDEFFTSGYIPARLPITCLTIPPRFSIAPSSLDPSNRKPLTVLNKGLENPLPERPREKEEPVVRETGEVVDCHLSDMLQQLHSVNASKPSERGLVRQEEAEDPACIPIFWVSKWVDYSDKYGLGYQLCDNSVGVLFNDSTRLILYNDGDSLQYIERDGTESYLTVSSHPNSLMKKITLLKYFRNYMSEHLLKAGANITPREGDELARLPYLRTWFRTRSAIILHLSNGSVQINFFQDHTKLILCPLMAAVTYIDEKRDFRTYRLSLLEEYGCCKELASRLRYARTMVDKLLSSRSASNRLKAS", "assay": "Inhibition of PLK1 splice variant in human HeLa cells lysate at 10 uM pre incubated for 15 mins followed by ADP acyl phosphate probe addition and measured after 10 mins by LC-MS/MS analysis relative to control", "type": "subcellular", "conditions": "time 25.0 min"}, "[5]": {"biological_target": "Serine/threonine-protein kinase 24 (Homo sapiens, UniProt Q9Y6E0)", "sequence (Q9Y6E0 whole entry, looked up)": "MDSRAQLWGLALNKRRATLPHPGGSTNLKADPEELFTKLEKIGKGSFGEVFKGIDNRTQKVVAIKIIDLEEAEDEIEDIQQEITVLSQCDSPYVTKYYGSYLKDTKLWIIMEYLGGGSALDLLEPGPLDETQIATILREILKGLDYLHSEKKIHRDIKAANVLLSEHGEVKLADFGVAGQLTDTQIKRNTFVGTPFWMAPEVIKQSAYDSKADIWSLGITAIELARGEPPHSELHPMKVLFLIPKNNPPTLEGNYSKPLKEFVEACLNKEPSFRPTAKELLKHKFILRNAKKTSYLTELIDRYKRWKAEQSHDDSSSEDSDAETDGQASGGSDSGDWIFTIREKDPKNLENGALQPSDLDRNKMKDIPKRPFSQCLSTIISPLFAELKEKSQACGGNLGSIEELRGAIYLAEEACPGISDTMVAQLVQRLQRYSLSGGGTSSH", "assay": "Inhibition of MST3 in human HeLa cells lysate at 2 uM pre incubated for 15 mins followed by ADP acyl phosphate probe addition and measured after 10 mins by LC-MS/MS analysis relative to control", "type": "subcellular", "conditions": "time 25.0 min"}, "[6]": {"biological_target": "T3, Serine/threonine-protein kinase Sgk3 (Homo sapiens) (UniProt Q96BR1)", "T3 sequence (whole entry)": "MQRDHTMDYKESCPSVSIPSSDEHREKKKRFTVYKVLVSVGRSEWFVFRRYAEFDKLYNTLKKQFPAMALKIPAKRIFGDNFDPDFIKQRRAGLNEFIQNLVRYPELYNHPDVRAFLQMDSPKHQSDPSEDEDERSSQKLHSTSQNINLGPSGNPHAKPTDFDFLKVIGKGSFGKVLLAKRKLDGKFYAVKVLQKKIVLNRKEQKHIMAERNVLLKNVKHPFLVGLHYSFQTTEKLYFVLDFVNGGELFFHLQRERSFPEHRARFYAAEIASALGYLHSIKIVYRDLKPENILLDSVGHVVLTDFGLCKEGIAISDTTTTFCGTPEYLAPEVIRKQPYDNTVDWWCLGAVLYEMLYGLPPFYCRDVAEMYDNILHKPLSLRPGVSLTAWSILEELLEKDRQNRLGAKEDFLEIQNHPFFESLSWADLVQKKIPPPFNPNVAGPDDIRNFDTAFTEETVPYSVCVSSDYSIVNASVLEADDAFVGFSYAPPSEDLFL", "assay": "Inhibition of SGK3 in human HeLa cells lysate at 2 uM pre incubated for 15 mins followed by ADP acyl phosphate probe addition and measured after 10 mins by LC-MS/MS analysis relative to control", "type": "subcellular", "conditions": "time 25.0 min"}, "[7]": {"biological_target": "Phosphatidylinositol 4-phosphate 3-kinase C2 domain-containing subunit beta (Homo sapiens, UniProt O00750)", "sequence (O00750 whole entry, the tested form may be a part)": "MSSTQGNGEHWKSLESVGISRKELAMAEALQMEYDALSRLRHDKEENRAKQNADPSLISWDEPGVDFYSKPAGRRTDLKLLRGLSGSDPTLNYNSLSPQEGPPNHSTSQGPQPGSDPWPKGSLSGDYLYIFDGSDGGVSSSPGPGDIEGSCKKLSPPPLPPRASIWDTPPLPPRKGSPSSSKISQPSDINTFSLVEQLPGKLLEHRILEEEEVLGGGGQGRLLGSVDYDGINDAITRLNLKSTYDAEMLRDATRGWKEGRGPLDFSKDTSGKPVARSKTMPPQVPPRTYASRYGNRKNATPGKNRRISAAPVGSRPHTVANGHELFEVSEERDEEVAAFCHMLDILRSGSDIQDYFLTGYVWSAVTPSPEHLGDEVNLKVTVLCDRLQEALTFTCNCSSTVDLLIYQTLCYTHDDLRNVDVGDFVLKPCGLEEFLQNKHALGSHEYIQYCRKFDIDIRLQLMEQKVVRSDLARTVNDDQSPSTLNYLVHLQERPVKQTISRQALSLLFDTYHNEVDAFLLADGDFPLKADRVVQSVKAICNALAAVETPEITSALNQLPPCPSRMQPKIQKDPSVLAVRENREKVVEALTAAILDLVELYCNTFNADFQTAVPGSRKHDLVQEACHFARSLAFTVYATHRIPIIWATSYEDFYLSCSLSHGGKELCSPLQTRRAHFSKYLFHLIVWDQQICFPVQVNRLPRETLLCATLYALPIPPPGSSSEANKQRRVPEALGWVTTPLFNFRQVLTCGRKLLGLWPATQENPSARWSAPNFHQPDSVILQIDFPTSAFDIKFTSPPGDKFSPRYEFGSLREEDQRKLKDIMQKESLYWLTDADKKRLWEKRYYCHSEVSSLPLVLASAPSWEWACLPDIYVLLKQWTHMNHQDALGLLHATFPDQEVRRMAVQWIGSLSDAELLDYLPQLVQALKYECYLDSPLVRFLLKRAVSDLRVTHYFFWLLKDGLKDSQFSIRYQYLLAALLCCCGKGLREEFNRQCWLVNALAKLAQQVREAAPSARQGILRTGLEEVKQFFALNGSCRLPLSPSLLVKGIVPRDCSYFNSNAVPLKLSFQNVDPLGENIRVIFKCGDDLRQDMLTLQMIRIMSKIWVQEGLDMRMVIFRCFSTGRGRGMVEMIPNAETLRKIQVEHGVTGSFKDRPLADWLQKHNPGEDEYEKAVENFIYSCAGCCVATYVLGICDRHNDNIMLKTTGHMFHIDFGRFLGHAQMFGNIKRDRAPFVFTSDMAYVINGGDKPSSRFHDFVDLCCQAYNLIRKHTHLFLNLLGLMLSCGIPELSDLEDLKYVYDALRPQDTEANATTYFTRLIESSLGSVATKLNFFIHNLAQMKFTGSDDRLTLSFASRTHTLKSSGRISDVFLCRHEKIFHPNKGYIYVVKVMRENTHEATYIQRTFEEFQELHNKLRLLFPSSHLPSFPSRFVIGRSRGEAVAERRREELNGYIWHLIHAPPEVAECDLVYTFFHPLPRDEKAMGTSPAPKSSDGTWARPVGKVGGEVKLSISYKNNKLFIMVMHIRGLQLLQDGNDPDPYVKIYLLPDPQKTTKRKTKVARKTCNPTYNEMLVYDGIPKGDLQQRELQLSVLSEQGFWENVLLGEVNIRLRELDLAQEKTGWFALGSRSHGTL", "assay": "Inhibition of PIK3C2B in human HeLa cells lysate at 50 uM pre incubated for 15 mins followed by ATP acyl phosphate probe addition and measured after 10 mins by LC-MS/MS analysis relative to control", "type": "subcellular", "conditions": "time 25.0 min"}, "[8]": {"biological_target": "Calcium/calmodulin-dependent protein kinase type II subunit gamma (Homo sapiens, UniProt Q13555)", "sequence (Q13555 whole entry)": "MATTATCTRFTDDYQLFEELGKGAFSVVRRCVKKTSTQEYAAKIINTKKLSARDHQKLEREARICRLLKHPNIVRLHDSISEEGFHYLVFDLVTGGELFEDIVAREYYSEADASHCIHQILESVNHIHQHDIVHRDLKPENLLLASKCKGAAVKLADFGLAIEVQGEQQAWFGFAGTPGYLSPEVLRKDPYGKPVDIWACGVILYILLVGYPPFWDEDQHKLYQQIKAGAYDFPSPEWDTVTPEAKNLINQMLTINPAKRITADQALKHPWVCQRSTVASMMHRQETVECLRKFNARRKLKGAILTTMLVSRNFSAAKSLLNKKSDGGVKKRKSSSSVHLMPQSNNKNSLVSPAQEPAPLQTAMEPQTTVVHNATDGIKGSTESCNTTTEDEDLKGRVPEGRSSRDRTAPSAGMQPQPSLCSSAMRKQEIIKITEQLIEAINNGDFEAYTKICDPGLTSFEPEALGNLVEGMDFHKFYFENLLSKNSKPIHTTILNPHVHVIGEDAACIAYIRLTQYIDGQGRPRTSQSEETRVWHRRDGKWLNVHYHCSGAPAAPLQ", "assay": "Inhibition of CAMK2g in human HeLa cells lysate at 50 uM pre incubated for 15 mins followed by ATP acyl phosphate probe addition and measured after 10 mins by LC-MS/MS analysis relative to control", "type": "subcellular", "conditions": "time 25.0 min", "how_it_was_run": "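KiNativ-type profiling in HeLa lysate (5 mg/mL total protein). Lysate preincubated 15 min with inhibitor at 50, 10, 2, 0.8 or 0 μM, then ATP or ADP acylphosphate probe added (5 μM final) for 10 min. Reaction stopped with urea and analysed by targeted MS, using up to four fragment ions per kinase peptide-probe conjugate. % inhibition calculated against untreated lysate. Duplicate reactions.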"}, "[9]": {"assay": "Inhibition of MST4/YSK1 in human HeLa cells lysate at 10 uM pre incubated for 15 mins followed by ATP acyl phosphate probe addition and measured after 10 mins by LC-MS/MS analysis relative to control", "conditions": "25 min, condition cancer"}, "[10]": {"assay": "Inhibition of SRC/FYN/YES in human HeLa cells lysate at 10 uM pre incubated for 15 mins followed by ATP acyl phosphate probe addition and measured after 10 mins by LC-MS/MS analysis relative to control", "conditions": "25 min, condition cancer"}, "[11]": {"biological_target": "Tyrosine-protein kinase Lyn (Homo sapiens, UniProt P07948)", "sequence (P07948 2-512 limits assumed)": "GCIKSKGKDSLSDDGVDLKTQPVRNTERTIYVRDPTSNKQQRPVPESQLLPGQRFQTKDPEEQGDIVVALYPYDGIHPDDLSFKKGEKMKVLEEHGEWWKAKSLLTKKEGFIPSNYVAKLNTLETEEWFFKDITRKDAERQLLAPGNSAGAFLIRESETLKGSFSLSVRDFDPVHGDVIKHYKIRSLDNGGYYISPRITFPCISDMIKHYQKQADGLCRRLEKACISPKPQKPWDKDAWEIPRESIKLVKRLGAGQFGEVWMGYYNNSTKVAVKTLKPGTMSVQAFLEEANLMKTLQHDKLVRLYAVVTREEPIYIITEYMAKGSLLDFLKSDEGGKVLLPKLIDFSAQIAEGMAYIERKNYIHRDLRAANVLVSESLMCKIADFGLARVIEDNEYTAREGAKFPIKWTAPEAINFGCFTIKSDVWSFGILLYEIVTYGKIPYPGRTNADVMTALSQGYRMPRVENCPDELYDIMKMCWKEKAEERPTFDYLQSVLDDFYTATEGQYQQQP", "assay": "Inhibition of LYN in human HeLa cells lysate at 2 uM pre incubated for 15 mins followed by ATP acyl phosphate probe addition and measured after 10 mins by LC-MS/MS analysis relative to control", "type": "subcellular", "conditions": "time 25.0 min"}}, "data": [{"smiles": "CCOc1cc(N2CCC(O)CC2)ccc1Nc1ncc2c(n1)N(C)c1ccccc1C(=O)N2C", "values": [{"measurement": "inhibition", "setting": "[1]", "value": 16.2, "unit": "%"}, {"measurement": "inhibition", "setting": "[2]", "value": -4.5, "unit": "%"}, {"measurement": "inhibition", "setting": "[3]", "value": -5.7, "unit": "%"}, {"measurement": "inhibition", "setting": "[4]", "value": 0.8, "unit": "%"}, {"measurement": "inhibition", "setting": "[5]", "value": 3.2, "unit": "%"}, {"measurement": "inhibition", "setting": "[6]", "value": 16.6, "unit": "%"}, {"measurement": "inhibition", "setting": "[7]", "value": 46.3, "unit": "%"}, {"measurement": "inhibition", "setting": "[8]", "value": 13.9, "unit": "%"}, {"measurement": "inhibition at 10 µM", "setting": "[9]", "value": 5.1, "unit": "%"}, {"measurement": "inhibition at 10 µM", "setting": "[10]", "value": -68.3, "unit": "%"}, {"measurement": "inhibition", "setting": "[11]", "value": -6.3, "unit": "%"}]}]}
